A short description of test [1]: Displacement of [3H]DTG from sigma2 receptor in rat cerebral cortex cell membrane. The test is classed as cell membranes. The gist of the method: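 Rat cerebral cortex membranes (100-200 μg protein) incubated with [3H]DTG (5 nM) and 300 nM (+)-pentazocine to mask σ1 sites, across a range of test concentrations, 2 h at 22 °C in 5 mM Tris/HCl pH 7.4. Nonspecific binding defined with 10 μM haloperidol. GF/B filtration, scintillation counting. Triplicates; Ki from two to three experiments.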
(In a radioligand displacement assay an active substance lowers the binding of a labelled ligand.)

For test [2], the target named is Sigma non-opioid intracellular receptor 1 (Homo sapiens, UniProt Q99720). The experiment in a line: Displacement of [3H](+)-pentazocine from sigma1 receptor in human Jurkat cell membrane. The test is classed as cell membranes.
Test [3] can be described thus: Selectivity for human sigma1 receptor over rat sigma2 receptor. The gist of the method:
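Selectivity ratio is the antilog of pKi(σ1) minus pKi(σ2). σ1 binding: Jurkat membranes with [3H](+)-pentazocine (8 nM). σ2 binding: rat cortex membranes with [3H]DTG (5 nM) plus 300 nM (+)-pentazocine. Both run 2 h at 22 °C in 5 mM Tris/HCl pH 7.4, nonspecific binding with 10 μM haloperidol.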

Test [4] is described as follows: Antagonist activity at sigma2 receptor in guinea pig ileum longitudinal muscle assessed as inhibition of 5-HT-induced contractions. Particulars: Cavia porcellus. The test is classed as functional, tissue-based. The gist of the method: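 Longitudinal muscle/myenteric plexus ileum segments from male guinea pigs (300-400 g), 1 g tension, Tyrode's at 37 °C gassed with 95% O2/5% CO2, 1 μM ketanserin present throughout. After 90 min equilibration, three noncumulative 5-HT concentration-response curves; the second is run with test compound. 5-HT contact 1 min, 20 min washes between doses; peak isotonic contraction recorded.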

Test [5] concerns NCI/ADR-RES. The test can be described thus: Growth inhibition of human MCF7/ADR cells highly expressing sigma1 receptor at 10 uM after 48 hrs by SRB assay. In kind it is functional, cell-based. The gist of the method:
(§1)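 MCF-7 or MCF-7/ADR cells seeded at 1 × 10⁴/well, dosed after 24 h with 10 μM compound for 48 h at 37 °C, 5% CO2. Fixed with cold TCA, stained with 0.4% SRB in 1% acetic acid, dye solubilized in 10 mM Tris, absorbance read at 520 nm. Percent inhibition given as mean ± SEM of three experiments.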
(In SRB staining, fixed cells bind dye roughly in proportion to their protein.)

The test system of test [6] is MCF7. The test can be described thus: Growth inhibition of human MCF7 cells at 10 uM after 48 hrs by SRB assay. The test is classed as functional, cell-based. The gist of the method:
as §1

Test [7] can be described thus: Growth inhibition of human MCF7/ADR cells highly expressing sigma1 receptor after 48 hrs by SRB assay. The test is classed as functional. Particulars: NCI/ADR-RES. The gist of the method:
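Cells seeded at 1 × 10⁴/well; after 24 h, compound (10 nM-10 μM) added in quadruplicate for 48 h at 37 °C, 5% CO2, with a time-zero plate read. TCA fixation, 0.4% SRB stain, absorbance at 520 nm. GI50 is the concentration halving net protein increase, interpolated from % growth versus log concentration; mean of triplicates.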

Test [8] can be described thus: Cell cycle arrest in human MCF7/ADR cells highly expressing sigma1 receptor assessed as accumulation at S phase at 10 uM after 48 hrs by propidium iodide staining based flow cytometry relative to control. In kind it is functional. Particulars: NCI/ADR-RES. The gist of the method: (§2)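 MCF-7 or MCF-7/ADR cells (3 × 10⁵/mL) held 48 h at 37 °C, 5% CO2 with 10 μM compound. Fixed in cold 70% ethanol for 15 min on ice, then stained 40 min at 37 °C with PI (50 μg/mL) plus RNase A (0.1 mg/mL) and 0.05% Triton X-100. Flow cytometry over 10000 events; one of three experiments shown.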
On the technique in general: In flow cytometry, cells or beads pass a laser one at a time.

Test [9] in a line: Cell cycle arrest in human MCF7/ADR cells highly expressing sigma1 receptor assessed as accumulation at G2/M phase at 10 uM after 48 hrs by propidium iodide staining based flow cytometry relative to control. In kind it is functional. To be noted: NCI/ADR-RES. The gist of the method:
as §2

The nature of test [10]: Cell cycle arrest in human MCF7/ADR cells highly expressing sigma1 receptor assessed as accumulation at G0/G1 phase at 10 uM after 48 hrs by propidium iodide staining based flow cytometry relative to control. In kind it is functional. Particulars: NCI/ADR-RES. The gist of the method:
as §2

In test [11] the test system is Mus musculus. The test can be described thus: Analgesic effect in CD1 mouse at 1 mg/kg, sc by radiant heat tail flick test. Further details: dose 1 mg/kg. In kind it is functional, organism-based. The gist of the method: (§3)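 Male CD-1 mice, 25-35 g. Radiant heat tail flick, IR source aimed at the lower third of the tail. Basal latency (2-3 s) is the mean of two trials 30 min apart. Drug 1 mg/kg sc or vehicle (DMSO 1%) given 30 min before morphine 5.0 mg/kg sc or saline. Read at 30, 60, 90 and 120 min after morphine; cutoff 12 s. Reported as %MPE, mean ± SEM, n=8; ANOVA with Student-Newman-Keuls.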

The test system of test [12] is Mus musculus. The experiment in a line: Increase in morphine-induced analgesia in CD1 mouse at 1 mg/kg, sc administered 30 mins before morphine challenge measured after 60 to 120 mins post morphine challenge by radiant heat tail flick test. In kind it is functional, organism-based. Also noted: dose 1 mg/kg. The gist of the method: as §3
In test [13] the test system is MCF7. The test can be described thus: Cell cycle arrest in human MCF7 cells assessed as accumulation at S phase at 10 uM after 48 hrs by propidium iodide staining based flow cytometry relative to control. The test is classed as functional. The gist of the method: as §2
In test [14] the test system is NCI/ADR-RES. The experiment in a line: Induction of apoptosis in human MCF7/ADR cells highly expressing sigma1 receptor at 10 uM after 48 hrs by Annexin V staining based flow cytometry relative to control. In kind it is functional. The gist of the method: (§4)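 MCF-7 or MCF-7/ADR cells (3 × 10⁵/mL) exposed to 10 μM compound for 48 h at 37 °C, 5% CO2. Stained with Annexin V-FITC (1:40) for 10 min at room temperature in binding buffer (10 mM Hepes pH 7.4, 140 mM NaCl, 2.5 mM CaCl2), then read by FACS. Reported as % Annexin V+ cells, mean ± SEM of three experiments.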

Test [15] deals with MCF7. The experiment in a line: Cell cycle arrest in human MCF7 cells assessed as accumulation at G0/G1 phase at 10 uM after 48 hrs by propidium iodide staining based flow cytometry relative to control. In kind it is functional. The gist of the method: as §2
Test [16] relates to MCF7. The experiment in a line: Cell cycle arrest in human MCF7 cells assessed as accumulation at G2/M phase at 10 uM after 48 hrs by propidium iodide staining based flow cytometry relative to control. In kind it is functional. The gist of the method: as §2
The test system of test [17] is MCF7. The experiment in a line: Induction of apoptosis in human MCF7 cells at 10 uM after 48 hrs by Annexin V staining based flow cytometry relative to control. In kind it is functional. The gist of the method: as §4

Active and inactive are the calls of the source.

Chain of Sigma non-opioid intracellular receptor 1 (Q99720 whole entry): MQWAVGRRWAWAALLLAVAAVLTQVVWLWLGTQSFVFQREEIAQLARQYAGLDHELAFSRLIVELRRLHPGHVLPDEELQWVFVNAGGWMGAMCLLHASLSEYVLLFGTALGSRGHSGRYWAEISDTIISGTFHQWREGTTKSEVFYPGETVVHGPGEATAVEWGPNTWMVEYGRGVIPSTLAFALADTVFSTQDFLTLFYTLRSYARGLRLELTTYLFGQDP

In the case of `c1ccc(CN2CCC3(CCc4ccccc4O3)CC2)cc1`, the pKi in test [1] is 7.66; in [2] (jurkat) it was 9.21. Also, in test [3], the Ki selectivity ratio (sigma2/sigma1) is 36.
Molecule `c1ccc(CN2CCC3(CCc4ccccc4C3)CC2)cc1` had a negative logarithm of the Ki (pKi) in [1] of 7.85. In addition, the Ki in test [2] was 0.437 nM. Further, the Ki selectivity ratio (sigma2/sigma1) in [3] is 32. Moreover, in test [4], the IC50 was over 10000 nM.
Regarding `c1ccc(CN2CCC3(CC2)OCc2ccccc2S3)cc1`, the pKi in test [1] came out at 6.65. Besides, in [2], the Ki was 0.0891 nM. In the test on NCI/ADR-RES [5], the result was Active. Further, the Ki selectivity ratio (sigma2/sigma1) in test [3] was determined as 2510. For the same molecule, the outcome in the test with MCF7 [6] was inactive. In test [4], the IC50 was over 10000 nM.
As to `O=C1CC2(CCN(Cc3ccccc3)CC2)Oc2ccccc21`, the pKi in test [1] came to 6.52. The same molecule gave a Ki in [2] of 0.209 nM. Also, the result in the test on NCI/ADR-RES [5] was Active. For the same molecule, in test [7], growth was halved (GI50) at 10000 nM. In test [3], the Ki selectivity ratio (sigma2/sigma1) amounted to 1440. Further, the result with MCF7 [6] was inactive. Moreover, the IC50 in [4] is 7200 nM.
In [1], `c1ccc(CN2CCC3(CC2)OCc2ccccc2O3)cc1` registered a pKi of 6.64. Further, the affinity in [2] corresponds to a Ki of 0.0977 nM. Also, the outcome with NCI/ADR-RES [5] was Active. In addition, the Ki selectivity ratio (sigma2/sigma1) in test [3] amounted to 2340. Also, the result in the test on MCF7 [6] was inactive. Besides, the IC50 in test [4] is 3900 nM.
For `O=C1CC(C2CCN(CCc3ccccc3)CC2)Oc2ccccc21` (racemic), in [1], the pKi was 8.08. Moreover, the result in the test with NCI/ADR-RES [5] was Active. Moreover, the Ki selectivity ratio (sigma2/sigma1) in test [3] was 76. Also, the result in the test on MCF7 [6] was inactive.
Consider `O=C1CC(C2CCN(Cc3ccccc3)CC2)Oc2ccccc21` (racemic), for which, in test [1], the pKi is 6.76. Moreover, the figures for the Activity in [8], in test [9] and in test [10] were 14%, 23.3% and 62.7%, respectively. Also, the result in the test on NCI/ADR-RES [5] was Active. Moreover, the Ki selectivity ratio (sigma2/sigma1) in test [3] was 2630. The result in the test with MCF7 [6] was inactive.
In test [1], `c1ccc(CN2CCC(C3CCc4ccccc4S3)CC2)cc1` (racemic) gave a pKi of 7.24. This molecule gave a Ki in test [2] of 0.0575 nM. For the same molecule, the result with NCI/ADR-RES [5] was Active. Also, the Ki selectivity ratio (sigma2/sigma1) in test [3] came to 1000. Further, the result with MCF7 [6] was inactive. In addition, the IC50 in test [4] came to 8400 nM.
With `O=C1CC(C2CCN(Cc3ccccc3)CC2)Sc2ccccc21` (racemic), the outcome in the test on Mus musculus [11] and in the test with MCF7 [6] was inactive. Moreover, the pKi in test [1] was 5.81. Moreover, the figures for the Activity in test [8], in test [9] and in test [10] were 13.9%, 24.4% and 61.5%, respectively. Besides, the result with NCI/ADR-RES [5] and with Mus musculus [12] was Active.
In test [1], `O=C(CCCN1CCC(O)(c2ccc(Cl)cc2)CC1)c1ccc(F)cc1` [HALOPERIDOL] showed a negative logarithm of the Ki (pKi) of 6.95.
On to `c1ccc(CN2CCC3(CCc4ccccc4S3)CC2)cc1` [SPIPETHIANE], for which, in test [1], the pKi was 6.4. Further, the Activity in the test with MCF7 [13] worked out at 10%; with NCI/ADR-RES [14] it was 5.4%; in test [8], 20.1%; in test [9], 24.8%; in the test on MCF7 [15] it was 73%; in test [10], 55.1%. The results for the Activity with MCF7 [16] and with MCF7 [17] were 17% and 2.7%, respectively. The Ki in test [2] was 0.589 nM. Further, the result in the test with NCI/ADR-RES [5] was Active. In addition, the Ki selectivity ratio (sigma2/sigma1) in test [3] turned out to be 676. In the test on MCF7 [6], the outcome was inactive. Besides, the IC50 in [4] came to 6300 nM.

In general, pKi refers to −log10 of the Ki, conventionally taken in molar units. The low end stands for a high Ki, the high end for a low Ki. A word on the Ki: it is the equilibrium dissociation constant of an inhibitor or competing ligand from its target. Low readings indicate tighter binding, high ones weaker binding. Broadly, the IC50 is the point on the concentration scale where inhibition reaches its midpoint. The term GI50 denotes the concentration giving 50% growth inhibition.

These data come from ChEMBL document CHEMBL1156820, “Novel highly potent and selective sigma 1 receptor antagonists related to spipethiane” (J Med Chem, 2010).
